From PubChem BioAssay AID1381 (University of Pittsburgh Molecular Library Screening Center, 2008)
About 1,000 (0.45%) of roughly 220,000 compounds were called active. This is one part of a sample in which actives are shown more often than they occur.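 How the source made its calls: active means plate z-score of nuclear minus cytoplasmic receptor signal below a set negative limit, without overly bright fluorescence or cell loss (cut at about -3.5 in these data, passing the limit was not always enough); inactive means the rest, inconclusive results apart.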

Assay: inhibitors of GR-EGFP nuclear translocation, primary screen, dynein cargo transport inhibitor project, imaging, high-content, 3617.4 mouse cells (AID 1381)
Conditions: stimulated with dexamethasone, 1 µM
How it was run: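 Also added: dexamethasone, 1.0 µM final. Medium: tet-free, stripped-serum medium. Detection: fixed, Hoechst-stained cells imaged at 10x for EGFP. Read-out: nuclear-to-cytoplasmic GR-EGFP distribution per well. Times: induction 48 h, compound 1 h, agonist 30 min.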

[1] = measured here: cell count per field, at 20 µM
[2] = measured here: cytoplasmic GR-EGFP intensity, at 20 µM, stronger effect = higher value
[3] = measured here: nuclear GR-EGFP intensity, at 20 µM, stronger effect = lower value
[4] = measured here: cell count per field, at 50 µM
[5] = measured here: cytoplasmic GR-EGFP intensity, at 50 µM, stronger effect = higher value
[6] = measured here: nuclear GR-EGFP intensity, at 50 µM, stronger effect = lower value

SMILES | z-score (at 20 µM, stronger effect = lower value) | z-score [1] | z-score [2] | z-score [3] | z-score (at 50 µM, stronger effect = lower value) | z-score [4] | z-score [5] | z-score [6]
COCCN(Cc1nc(-c2ccc(C(F)(F)F)cc2)no1)C(C)C | -0.214 (inactive) | 0.527 | -0.267 | 0.0742 |  |  |  | 
CCNC(=S)Nc1ccc(OC(F)(F)F)cc1 | -0.827 (inactive) | 0.129 | -0.313 | 0.232 |  |  |  | 
CCCSC(=S)NC1CCS(=O)(=O)C1 (configuration not stated) | -1.85 (inactive) | 0.977 | -0.0684 | -0.34 |  |  |  | 
CC(C)(C)OC(=O)NCCCCCC(=O)N/N=C/c1coc2ccccc2c1=O | -0.131 (inactive) | -0.0505 | -0.202 | -0.314 |  |  |  | 
Nc1nnn(CC(=O)N/N=C/c2ccc(O)cc2)n1 | -0.272 (inactive) | 0.973 | -0.243 | 0.283 |  |  |  | 
O=C(NCCCN1CCOCC1)c1ccc([N+](=O)[O-])cc1[N+](=O)[O-] | -0.163 (inactive) | 0.317 | -0.243 | 0.0502 |  |  |  | 
Nn1cnnc1N/N=C/c1cc([N+](=O)[O-])c(Cl)cc1Cl | 0.859 (inactive) | -0.348 | 0.536 | 0.371 |  |  |  | 
O=C(NCCOCc1ccc(Cl)cc1)c1ncn[nH]1 | 0.731 (inactive) | -0.271 | -0.00295 | 0.605 |  |  |  | 
Cc1[nH]c2ccccc2c1C(=O)COC(=O)c1c(-c2ccccc2)noc1C | -0.58 (inactive) | 0.403 | -0.281 | -0.747 |  |  |  | 
CSC1=N/C(=C\c2ccc3c(c2)OCO3)C(=O)S1 |  |  |  |  | -0.0628 (inactive) | -0.123 | -0.227 | -0.89
CCOC(=O)C(=Cc1ccccc1OC)C(=O)OCC | -5.08 (active) | 0.0073 | 1.43 | -2.52 |  |  |  | 
COc1ccc(-c2csc3nc(-c4ccccc4F)oc(=O)c23)cc1OC | -3.75 (active) | -0.574 | 0.603 | -1.45 |  |  |  | 
O=C(NCc1ccccc1)c1ccc(CNc2c(N3CCCC3)c(=O)c2=O)cc1 | 1.94 (inactive) | -1.79 | -0.175 | 1.39 |  |  |  | 
O=C(COC(=O)c1ccccc1)Nc1cccc(S(=O)(=O)N2CCOCC2)c1 | 0.599 (inactive) | -0.0984 | -0.271 | 0.704 |  |  |  | 
Cc1cc(C)nc(S/C=C/C(=O)c2ccccc2)n1 | -5.15 (active) | 1.04 | 1.08 | -2.68 |  |  |  | 
O=C(Nc1ccc(Cl)cc1)c1ccsn1 | 1.02 (inactive) | -1.19 | -0.158 | 1.14 |  |  |  | 
S=c1[nH]nc(-c2cccnc2)n1/N=C/C(Cl)=C\c1ccccc1 | -0.315 (inactive) | -1.55 | 0.22 | 0.116 |  |  |  | 

SMILES | z-score (at 20 µM, stronger effect = lower value) | z-score [1] | z-score [2] | z-score [3] | z-score (at 50 µM, stronger effect = lower value) | z-score [4] | z-score [5] | z-score [6]
CC(C)CNc1ncnc2c1cnn2Cc1ccc(Cl)cc1 | -0.416 (inactive) | 0.999 | -0.294 | -0.416 |  |  |  | 
C/C(=N\NC(=O)CSc1nc2ccccc2c(=O)n1-c1ccccc1C)c1cccs1 | 0.968 (inactive) | -0.667 | -0.231 | 0.554 |  |  |  | 
CCN(Cc1nc2ccccc2c(=O)[nH]1)Cc1cc(=O)oc2cc(C)c(C)cc12 |  |  |  |  | 0.712 (inactive) | 0.798 | -0.276 | -0.426
C=CCOC(=O)C1=C[C@@H](c2ccccc2)C[C@@H](OCc2ccc(CO)cc2)O1 | -0.243 (inactive) | -0.581 | -0.228 | 0.233 |  |  |  | 
Fc1ccccc1/C=C1\CCCC2=C1Nc1ncnn1C2c1ccccc1F (configuration not stated) | -4.08 (active) | 0.757 | 0.917 | -1.5 |  |  |  | 
Cc1cccc(-n2cc(CN3CCN(C(=O)c4ncn[nH]4)CC3)c(-c3cccc(F)c3)n2)c1 | 0.856 (inactive) | -0.858 | -0.164 | 0.386 |  |  |  | 
Cc1ccc(Cl)cc1N1CCN(C(=O)c2cccc3c(=O)c(C)c(-c4ccccc4)oc23)CC1 | -0.56 (inactive) | 0.953 | -0.179 | -0.287 |  |  |  | 
Cc1ccc(Cn2c(NC(=O)c3ccco3)nc3ccccc32)cc1 | 0.337 (inactive) | -0.00289 | -0.18 | 0.336 |  |  |  | 
C/C(N)=C(/C#N)C(=O)COC(=O)c1cc(-c2cccc(Br)c2)nc2ccccc12 | 0.554 (inactive) | -0.985 | -0.242 | 0.468 |  |  |  | 
Cc1c(Cl)cccc1NC(=O)CC1SC(=NCC2CCCO2)NC1=O (configuration not stated) | -0.0448 (inactive) | -0.163 | -0.258 | 0.413 |  |  |  | 
CCN(CC)c1ccc2oc(=O)c(C)nc2c1 |  |  |  |  | -4.98 (active) | 0.102 | 1.35 | -2.69
COC(=O)C(C(=O)Nc1cccc(Cl)c1C)C1CCCC1 (configuration not stated) | 0.289 (inactive) | 0.616 | 0.0155 | -0.208 |  |  |  | 
COc1ccc(-c2csc(-c3cccs3)n2)cc1OC | 0.847 (inactive) | 0.288 | -0.331 | 0.694 |  |  |  | 
Cc1cc(-c2n[nH]c(=S)n2/N=C/C(Br)=C/c2ccccc2)n[nH]1 | -4.43 (active) | -1.17 | 0.939 | -2.57 |  |  |  | 
Cc1ccc(C(C)NC(=O)Cn2nc(C)c([N+](=O)[O-])c2C)cc1 (configuration not stated) | -0.784 (inactive) | 0.727 | -0.261 | -0.607 |  |  |  | 
CCN(CC)C(=O)CSC1c2ccccc2C(=O)N1c1ccccc1 (configuration not stated) | 2.73 (inactive) | -1.62 | -0.173 | 0.99 |  |  |  | 
